{"data": "Measured values of several laboratories", "FLT3": "Receptor-type tyrosine-protein kinase FLT3 (FLT3, Homo sapiens, UniProt P36888)", "FLT3 D835H": "Receptor-type tyrosine-protein kinase FLT3 (FLT3, Homo sapiens, UniProt P36888, D835H)", "FLT3 F691L/ITD": "Receptor-type tyrosine-protein kinase FLT3 (FLT3, Homo sapiens, UniProt P36888, F691L/ITD)", "FLT3 autoinhibited": "Receptor-type tyrosine-protein kinase FLT3, autoinhibited (FLT3, Homo sapiens, UniProt P36888)", "FLT3 R834Q": "Receptor-type tyrosine-protein kinase FLT3 (FLT3, Homo sapiens, UniProt P36888, R834Q)", "FLT3 D835V": "Receptor-type tyrosine-protein kinase FLT3 (FLT3, Homo sapiens, UniProt P36888, D835V)", "FLT3 N841I": "Receptor-type tyrosine-protein kinase FLT3 (FLT3, Homo sapiens, UniProt P36888, N841I)"}
{"SMILES": "CN(CCCC(F)(F)F)c1nccc(-c2cnn3ncccc23)n1", "target": "FLT3", "observed": "binding", "concentration": "1 µM", "measurement": "remaining binding", "result": "63%"}
{"SMILES": "COc1cc(Nc2c(C#N)cnc3cc(OCCCN4CCN(C)CC4)c(OC)cc23)c(Cl)cc1Cl", "target": "FLT3", "observed": "cell-free assay", "concentration": "0.5 µM", "measurement": "remaining signal", "result": "30.3%"}
{"SMILES": "O=C1CCc2cc(Nc3cc(OC4CCOCC4)c([N+](=O)[O-])cc3Cl)ccc2N1", "target": "FLT3 D835H", "observed": "cell-free assay", "method": "competition with immobilised ligand", "concentration": "1 µM", "measurement": "remaining binding", "result": "99%"}
{"SMILES": "Cc1cnc(Nc2ccc(C(=O)N3CCC(N4CCCC4)CC3)cc2)nc1-c1cc2ccccc2s1", "target": "FLT3 D835H", "observed": "binding", "method": "competition with immobilised ligand", "concentration": "1 µM", "measurement": "remaining binding", "result": "1.1%"}
{"SMILES": "Nc1ncnc2occ(-c3ccc(NC(=O)Nc4cc(C(F)(F)F)ccc4F)cc3)c12", "target": "FLT3 F691L/ITD", "observed": "cell-free assay", "mode": "inhibitor", "concentration": "20 µM", "measurement": "remaining signal", "result": "6.5%"}
{"SMILES": "Cc1[nH]c(/C=C2\\C(=O)Nc3ccc(F)cc32)c(C)c1C(=O)N[C@H]1CCN(C(=O)N(C)C)C1", "target": "FLT3", "observed": "enzyme activity", "mode": "inhibitor", "concentration": "1 µM", "measurement": "remaining activity", "result": "2%"}
{"SMILES": "COc1ncc2cc3ccccc3nc2c1C#N", "target": "FLT3", "observed": "cell-free assay", "method": "competition with immobilised ligand", "concentration": "5 µM", "measurement": "remaining binding", "result": "91%"}
{"SMILES": "Fc1cccc(-n2cnc3c(NCc4nc5c(F)c(F)ccc5[nH]4)nc(N4CCOCC4)nc32)c1", "target": "FLT3 D835H", "observed": "binding", "method": "competition with immobilised ligand", "concentration": "10 µM", "measurement": "binding vs control", "result": "42%"}
{"SMILES": "Cc1cc(NC(=O)c2cccc3cc(-c4cccc5[nH]nc(N)c45)ccc23)ccc1F", "target": "Receptor-type tyrosine-protein kinase FLT3 (FLT3, Homo sapiens, UniProt P36888, D835Y)", "observed": "enzyme activity", "mode": "inhibitor", "concentration": "0.1 µM", "measurement": "activity vs control", "result": "98%"}
{"SMILES": "C[C@H](NC(=O)c1cnc2n1[C@](C)(Cc1ccc(C#N)cc1)C(=O)N2c1cc(Cl)c(F)c(Cl)c1)C(=O)NC1(c2ccccn2)CC1", "target": "Receptor-type tyrosine-protein kinase FLT3 (FLT3, Homo sapiens, UniProt P36888, K663Q)", "observed": "cell-free assay", "method": "competition with immobilised ligand", "concentration": "1 µM", "measurement": "remaining binding", "result": "100%"}
{"SMILES": "N[C@@H]1CCN(c2nccc(-c3cnn4ncccc34)n2)C1", "target": "FLT3 autoinhibited", "observed": "binding", "concentration": "1 µM", "measurement": "remaining binding", "result": "100%"}
{"SMILES": "Cc1c(C(=O)O)cc(-c2ccc(C3CCNCC3)cc2)c2ccc(-c3ccc(C(F)(F)F)cc3)cc12", "target": "FLT3 R834Q", "observed": "binding", "method": "competition with immobilised ligand", "concentration": "1 µM", "measurement": "remaining binding", "result": "100%"}
{"SMILES": "O=C(c1ccc(Nc2nccc(-c3cc4ccccc4s3)n2)cc1)N1CCC(N2CCCC2)CC1", "target": "FLT3 F691L/ITD", "observed": "binding", "method": "competition with immobilised ligand", "concentration": "1 µM", "measurement": "remaining binding", "result": "19%"}
{"SMILES": "CN(C)c1ncc(F)c(-c2cnn3ncccc23)n1", "target": "FLT3 R834Q", "observed": "binding", "concentration": "1 µM", "measurement": "remaining binding", "result": "65%"}
{"SMILES": "NS(=O)(=O)c1cc(NC(=O)Cc2ccccc2)ccc1Oc1cccc(Cl)c1", "target": "FLT3 D835V", "observed": "cell-free assay", "method": "competition with immobilised ligand", "concentration": "1 µM", "measurement": "remaining binding", "result": "86%"}
{"SMILES": "c1cnn2ncc(-c3ccnc(N4CCC45COC5)n3)c2c1", "target": "FLT3 N841I", "observed": "binding", "concentration": "1 µM", "measurement": "remaining binding", "result": "72%"}
{"SMILES": "CCC(=N\\O)/C(C)=C/c1ccc(F)cc1", "target": "FLT3 D835V", "observed": "cell-free assay", "method": "competition with immobilised ligand", "concentration": "1 µM", "measurement": "remaining binding", "result": "100%"}
{"SMILES": "C[C@@H]1CCN(c2nccc(-c3cnn4ncccc34)n2)C1", "target": "FLT3 N841I", "observed": "binding", "concentration": "1 µM", "measurement": "remaining binding", "result": "99%"}
{"SMILES": "C[S+]([O-])c1ccc(-c2nc(-c3ccncc3)c(-c3ccc(F)cc3)[nH]2)cc1 (stereo not drawn)", "target": "FLT3", "observed": "cell-free assay", "concentration": "0.5 µM", "measurement": "remaining signal", "result": "91.5%"}
{"SMILES": "Cc1cnn2ncc(-c3ccnc(N(C)C)n3)c2c1", "target": "FLT3 autoinhibited", "observed": "binding", "concentration": "1 µM", "measurement": "remaining binding", "result": "84%"}
{"SMILES": "CCCOc1ccc([C@H]2[C@H](C(=O)O)[C@@H](c3ccc4c(c3)OCO4)CN2CC(=O)Nc2c(CC)cccc2CC)cc1", "target": "Receptor-type tyrosine-protein kinase FLT3 (FLT3, Homo sapiens, UniProt P36888, ITD)", "observed": "cell-free assay", "method": "competition with immobilised ligand", "concentration": "1 µM", "measurement": "remaining binding", "result": "81%"}
